Experimental data as given in ChEMBL document CHEMBL3868591, “Melokhanines A-J, Bioactive Monoterpenoid Indole Alkaloids with Diverse Skeletons from Melodinus khasianus” (J Nat Prod, 2016).
In brackets after ≈: the same amount, converted by molar mass.

Key:
Escherichia coli = assay: Antibacterial activity against Escherichia coli ATCC 11775 after 24 hrs by broth microdilution method; assay type: functional
In short: (§1)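 MIC determined by broth microdilution, three independent replicates. Strains used were P. aeruginosa ATCC 27853, E. faecalis ATCC 10541, E. coli ATCC 11775, S. aureus […] and K. pneumoniae ATCC 13883. Cefotaxime served as positive control.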

Pseudomonas aeruginosa = assay: Antibacterial activity against Pseudomonas aeruginosa ATCC 27853 after 24 hrs by broth microdilution method; assay type: functional; in short: as §1
Staphylococcus aureus = assay: Antibacterial activity against Staphylococcus aureus […] after 24 hrs by broth microdilution method; assay type: functional; in short: as §1
[1] = Cytotoxicity against human A549 cells after 48 hrs by MTT assay; assay type: functional, cell-based; conditions: A549, 48 h
In short: (§2)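 MTT read-out. Each cell line was exposed in triplicate to a range of concentrations for 48 h, with cisplatin as positive control.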

[2] = Cytotoxicity against human HL60 cells after 48 hrs by MTT assay; assay type: functional, cell-based; conditions: HL-60, 48 h; in short: as §2
Enterococcus faecalis = assay: Antibacterial activity against Enterococcus faecalis ATCC 10541 after 24 hrs by broth microdilution method; assay type: functional; in short: as §1
[3] = Cytotoxicity against human MCF7 cells after 48 hrs by MTT assay; assay type: functional, cell-based; conditions: MCF7, 48 h; in short: as §2
Klebsiella pneumoniae = assay: Antibacterial activity against Klebsiella pneumoniae ATCC 13883 after 24 hrs by broth microdilution method; assay type: functional; in short: as §1
[4] = Cytotoxicity against human SMMC7721 cells after 48 hrs by MTT assay; assay type: functional, cell-based; conditions: SMMC-7721, 48 h; in short: as §2
[5] = Cytotoxicity against human SW480 cells after 48 hrs by MTT assay; assay type: functional, cell-based; conditions: SW480, 48 h; in short: as §2
[6] = Antifungal activity against Epidermophyton floccosum CBS 566.94 after 48 hrs by broth microdilution method; assay type: functional
In short: (§3)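 Dermatophyte MICs obtained by broth microdilution in three independent replicates, with griseofulvin as positive control.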

[7] = Antifungal activity against Trichophyton mentagrophytes ATCC 4439 after 48 hrs by broth microdilution method; assay type: functional; in short: as §3
[8] = Antifungal activity against Trichophyton terrestre after 48 hrs by broth microdilution method; assay type: functional; in short: as §3
[9] = Antifungal activity against Microsporum ferrugineum CBS 457.80 after 48 hrs by broth microdilution method; assay type: functional; in short: as §3
Microsporum canis = assay: Antifungal activity against Microsporum canis CBS 113480 after 48 hrs by broth microdilution method; assay type: functional; conditions: CBS 113480, 48 h; in short: as §3
[10] = Antifungal activity against Trichophyton ajelloi E1501 after 48 hrs by broth microdilution method; assay type: functional; conditions: Arthroderma uncinatum; in short: as §3
Nannizzia gypsea = assay: Antifungal activity against Microsporum gypseum CBS 118893 after 48 hrs by broth microdilution method; assay type: functional; conditions: CBS 118893, 48 h; in short: as §3
[11] = DSM 30083 = JCM 1649 = ATCC 11775, 24 h

MIC (Escherichia coli; [11]) [µM] | MIC (Pseudomonas aeruginosa; ATCC 27853, 24 h) [µM] | MIC (Staphylococcus aureus) [µM] | MIC (Enterococcus faecalis; ATCC 10541, 24 h) [µM] | MIC (Klebsiella pneumoniae; ATCC 13883, 24 h) [µM] | Molecule | IC50 [1] [µM] | IC50 [2] [µM] | IC50 [3] [µM] | IC50 [4] [µM] | IC50 [5] [µM] | other results
> 150 | 5 (≈ 1.57 µg/mL) | > 150 | 39 (≈ 12.3 µg/mL) | > 150 | CC[C@@]12CCCN3CC[C@@H](c4ccccc4NC(=O)CC1)[C@]32O | > 40 | > 40 | > 40 | > 40 | > 40 | 
76 (≈ 24.8 µg/mL) | 19 (≈ 6.2 µg/mL) | 19 (≈ 6.2 µg/mL) | 19 (≈ 6.2 µg/mL) | > 150 | CC[C@@]12CCCN3C(=O)C[C@H]4c5cc(O)ccc5N(C(=O)CC1)C432 (some centres undefined) |  |  |  |  |  | 
73 (≈ 25 µg/mL) | 18 (≈ 6.16 µg/mL) | > 150 | 73 (≈ 25 µg/mL) | > 150 | CC[C@@]12CCCN3CC[C@]4(C(=O)c5ccccc5N4[C@@H](OC)[C@H]1O)[C@H]32 | > 40 | > 40 | > 40 | > 40 | > 40 | 
150 (≈ 49 µg/mL) | 5 (≈ 1.63 µg/mL) | > 150 | 5 (≈ 1.63 µg/mL) | > 150 | CC[C@@]12CCCN3CC[C@]4(C(=O)c5ccccc5N4[C@H](OC)C1)[C@H]32 | > 40 | > 40 | > 40 | > 40 | > 40 | 
> 150 | 2 (≈ 0.723 µg/mL) | > 150 | > 150 | 69 (≈ 24.9 µg/mL) | CC[C@@H]1CN2CC[C@]34c5ccccc5-n5c3c(cc(C(N)=O)c5=O)[C@H]1C[C@H]24 [LEUCONICINE A] |  |  |  |  |  | 
1.7 (≈ 0.774 µg/mL) | 0.4 (≈ 0.182 µg/mL) | 0.4 (≈ 0.182 µg/mL) | 0.4 (≈ 0.182 µg/mL) | 1.7 (≈ 0.774 µg/mL) | CO/N=C(\C(=O)N[C@@H]1C(=O)N2C(C(=O)O)=C(COC(C)=O)CS[C@H]12)c1csc(N)n1 [CEFOTAXIME] |  |  |  |  |  | 
> 150 | 2 (≈ 0.589 µg/mL) | > 150 | 42 (≈ 12.4 µg/mL) | > 150 | CC[C@]12C=CN3c4ccccc4C(=O)[C@]34CCN(CCC1)[C@H]24 | > 40 | > 40 | > 40 | > 40 | > 40 | 
71 (≈ 25 µg/mL) | 4 (≈ 1.41 µg/mL) | > 150 | 71 (≈ 25 µg/mL) | > 150 | CO[C@H]1CCN2CCc3c([nH]c4ccccc34)[C@@]3(C(=O)O)CCC=C1[C@H]23 | > 40 | > 40 | > 40 | > 40 | > 40 | 
 |  |  |  |  | COC1=CC(=O)C[C@@H](C)[C@]12Oc1c(Cl)c(OC)cc(OC)c1C2=O [GRISEOFULVIN] |  |  |  |  |  | MIC [6]: 9 µM (≈ 3.17 µg/mL); MIC [7]: 18 µM (≈ 6.35 µg/mL); MIC [8]: 35 µM (≈ 12.3 µg/mL); MIC [9]: 35 µM (≈ 12.3 µg/mL); MIC (Microsporum canis): 18 µM (≈ 6.35 µg/mL); MIC [10]: 71 µM (≈ 25 µg/mL); MIC (Nannizzia gypsea): 9 µM (≈ 3.17 µg/mL)
85 (≈ 25 µg/mL) | 5 (≈ 1.47 µg/mL) | > 150 | 2 (≈ 0.589 µg/mL) | > 150 | CC[C@@]12CCCN3CCc4c(n(c5ccccc45)C(=O)C1)[C@H]32 |  |  |  |  |  | 
75 (≈ 24.5 µg/mL) | 19 (≈ 6.2 µg/mL) | > 150 | 150 (≈ 49 µg/mL) | > 150 | CC[C@@]12CCCN3CC[C@]4(C(=O)c5ccccc5N4[C@@H](OC)C1)[C@H]32 | > 40 | > 40 | > 40 | > 40 | > 40 | 
> 150 | 2 (≈ 0.621 µg/mL) | > 150 | 5 (≈ 1.55 µg/mL) | > 150 | CC[C@@]12CCCN3CC[C@]4(C(=O)c5ccccc5N4C(=O)C1)[C@H]32 | > 40 | > 40 | > 40 | > 40 | > 40 | 
66 (≈ 24.7 µg/mL) | 2 (≈ 0.749 µg/mL) | > 150 | 66 (≈ 24.7 µg/mL) | 133 (≈ 49.8 µg/mL) | CCC1=CN2CC[C@]34c5ccccc5-n5c3c(cc(C(=O)OC)c5=O)[C@H]1C[C@H]24 |  |  |  |  |  | 
> 150 | 5 (≈ 1.63 µg/mL) | > 150 | 2 (≈ 0.653 µg/mL) | > 150 | CC[C@@]12CCCN3C(=O)C=C(c4ccccc4NC(=O)CC1)[C@]32O |  |  |  |  |  | 
> 150 | 22 (≈ 6.12 µg/mL) | > 150 | 22 (≈ 6.12 µg/mL) | > 150 | CC[C@]12C=Cn3c4c(c5ccccc53)CCN(CCC1)[C@@H]42 |  |  |  |  |  | 
 |  | > 150 |  |  | RAUWOLFIA SERPENTINA |  |  |  |  |  | MIC (Escherichia coli; DSM 30083 = JCM 1649 = ATCC 11775): 142 µM; MIC (Pseudomonas aeruginosa): 4 µM; MIC (Enterococcus faecalis): 71 µM; MIC (Klebsiella pneumoniae): > 150 µM
19 (≈ 6.28 µg/mL) | 19 (≈ 6.28 µg/mL) | 75 (≈ 24.8 µg/mL) | 75 (≈ 24.8 µg/mL) | 150 (≈ 49.6 µg/mL) | CC[C@]12CCCN(CC[C@]3(O)C(=O)Nc4ccccc43)[C@H]1OCC2 | > 40 | > 40 | > 40 | > 40 | > 40 | MIC [6]: 150 µM (≈ 49.6 µg/mL); MIC [7]: 150 µM (≈ 49.6 µg/mL); MIC [8]: > 150 µM; MIC [9]: 75 µM (≈ 24.8 µg/mL); MIC (Microsporum canis): 38 µM (≈ 12.6 µg/mL); MIC [10]: 150 µM (≈ 49.6 µg/mL); MIC (Nannizzia gypsea): 150 µM (≈ 49.6 µg/mL)
> 150 | 2 (≈ 0.709 µg/mL) | > 150 | 18 (≈ 6.38 µg/mL) | > 150 | C/C=C1/CN2CCc3c([nH]c4ccccc34)[C@@H]2C[C@@H]1[C@H](CO)C(=O)OC |  |  |  |  |  | 
150 (≈ 49.3 µg/mL) | 19 (≈ 6.24 µg/mL) | > 150 | 75 (≈ 24.6 µg/mL) | 150 (≈ 49.3 µg/mL) | CC[C@@]12CCCN3CC[C@]4(C(=O)c5ccccc5N4[C@@H](O)[C@H]1O)[C@H]32 | > 40 | > 40 | > 40 | > 40 | > 40 | 
147 (≈ 50 µg/mL) | 4 (≈ 1.36 µg/mL) | > 150 | 147 (≈ 50 µg/mL) | > 150 | CCO[C@@H]1C[C@@]2(CC)CCCN3CC[C@]4(C(=O)c5ccccc5N14)[C@H]32 | > 40 | > 40 | > 40 | > 40 | > 40 | 
> 150 | 4 (≈ 1.45 µg/mL) | > 150 | > 150 | 69 (≈ 25 µg/mL) | CC[C@@H]1CN2CC[C@]34c5ccccc5-n5c3c(cc(C(=O)O)c5=O)[C@H]1C[C@H]24 [MELODININE C] |  |  |  |  |  | 
> 150 | 2 (≈ 0.645 µg/mL) | > 150 | 19 (≈ 6.13 µg/mL) | 77 (≈ 24.8 µg/mL) | CC[C@]12CCCn3c(C=O)cc(c31)-c1ccccc1NC(=O)CC2 [RHAZINAL] |  |  |  |  |  | 

Molecule | MIC (Escherichia coli; [11]) [µM] | MIC (Pseudomonas aeruginosa; ATCC 27853, 24 h) [µM] | MIC (Staphylococcus aureus) [µM] | MIC (Enterococcus faecalis; ATCC 10541, 24 h) [µM] | MIC (Klebsiella pneumoniae; ATCC 13883, 24 h) [µM] | IC50 [1] [µM] | IC50 [2] [µM] | IC50 [3] [µM] | IC50 [4] [µM] | IC50 [5] [µM] | other results
CC[C@@]12CCCN3CC[C@@]4(O)c5ccccc5N(C(=O)CC1)[C@]324 | > 150 | 2 (≈ 0.625 µg/mL) | > 150 | > 150 | > 150 |  |  |  |  |  | 
